Source: PubChem (several laboratories)
Apaf-1 inh: inhibitors of human Apaf-1 apoptosome | inhibition, % at 20 µM | AID 489030 | reconstituted apoptosome caspase-3 activity, DEVD-Rh110 fluorescence | actives 0.71% (n = 330,000); active means inhibition of at least 40% at 20 µM;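 further: plate controls were DMSO wells for no effect and DEVD-CHO caspase inhibitor wells for full effect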
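Material: reconstituted apoptosome with Apaf-1, cytochrome c, caspase-9, procaspase-3, dATP / Buffer or medium: pH 7.5 Hepes buffer with CHAPS, BSA, DTT / Also added: cytochrome c with DEVD-Rh110 / Schedule: compound with Apaf-1, dATP, procaspase-3 30 min, then 50 min reaction, room temperature / Technique: rhodamine 110 fluorescence at Ex 480/Em 540 nm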
Granule exo inh: blocks lytic granule exocytosis; TALL-104 LAMP-1 surface exposure, flow cytometry; cells stimulated with thapsigargin and PMA; inhibition, % at 10 µM; actives 0.66% (n = 360,000); AID 651702;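 active means inhibition above about 55%, limit read from the data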
iPSC survival up: increases survival of single human iPS cells; actives 0.044% (n = 360,000); survival enhancement, % at 20 µM; hiPSC single-cell survival, ATPlite luminescence; 100% = ROCK inhibitor wells, 0% = DMSO; in the data active means survival enhancement above about 18%;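 further: cells exposed to compounds for 16 hours before the ATP read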
MIN6 prolif: induces beta-cell replication in MIN6 cells | proliferation, % at 10 µM | actives 0.29% (n = 330,000) | MIN6 cells proliferation, ATPlite luminescence, 48 h; cells starved in 0.2% serum; 100% = growth in 10% serum;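 active means compounds whose signal lies at least 3.5 SD above the mean of all wells on their plate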;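 further: 0% = DMSO-treated cells in low-serum medium and 100% = 10% serum control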
MPTP inh: permeability transition pore inhibition | isolated mouse mitochondria, Ca2+ swelling absorbance, 30 min | inhibition, % at 10 µM | actives 1.4% (n = 360,000);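 active means inhibition of 50% or more, scaled per plate between neutral and stimulator controls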;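 further: 0% = DMSO wells given calcium and 100% = 1 mM EGTA wells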
UBC13 inh: human UBC13 polyubiquitination inhibition | P61088 | UBC13 polyubiquitin chain formation, TR-FRET | inhibition, % at 20 µM | actives 0.47% (n = 330,000); in the data active means inhibition above about 45%, passing the limit was not always enough
Target sequence (P61088 whole entry, looked up): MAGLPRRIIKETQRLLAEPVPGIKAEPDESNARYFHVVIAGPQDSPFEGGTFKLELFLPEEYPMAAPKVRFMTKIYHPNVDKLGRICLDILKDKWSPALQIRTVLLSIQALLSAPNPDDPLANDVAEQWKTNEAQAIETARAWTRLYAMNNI
Rh123 counter: Rhodamine 123 counter-screen of mitochondrial pore hits | shares compounds with MPTP inh | isolated mitochondria, membrane potential, Rhodamine 123 fluorescence | inhibition, % at 10 µM | actives 78% (n = 5,000); in the data active means inhibition above about 22%;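 further: 0% = DMSO vehicle and 100% = positive control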
MPTP abs DR: dose response confirmation of mitochondrial permeability transition pore inhibitors. actives 58% (n = 780). shares compounds with MPTP inh. IC50, µM. isolated mitochondria swelling, absorbance; in the data active means IC50 below about 20 µM
MPTP counter DR: MPTP inhibitor counter-screen activity, dose response; shares compounds with MPTP inh; isolated mitochondria counterscreen, fluorescence read-out; IC50, µM; actives 49% (n = 780); AID 651564; in the data active means IC50 below about 80 µM
* = called active by the depositor; x = not tested or not shown. The list is not random: actives were taken first. Their share in the collection is about 3%.

SMILES | Apaf-1 inh | Granule exo inh | iPSC survival up | MIN6 prolif | MPTP inh | UBC13 inh | Rh123 counter | others
Cc1ccc(C)c(NC(=S)NC(NC(=O)OCc2ccccc2)C(Cl)(Cl)Cl)c1 (stereo not drawn) | -41 | 0 | -1 | -1 | 95* | -5 | 83*
Cc1ccc(S(=O)(=O)N(C)c2ccc(OCc3cccc(C)c3)cc2)cc1 | 16 | -2 | 0 | -6 | -1 | 0 | x
Nc1c(NC=O)c(=O)n(Cc2ccccc2)c(=O)n1Cc1ccccc1 | -15 | 2 | 0 | -4 | 0 | 1 | x
Cc1cccc2sc(NC(=O)C3CCN(S(=O)(=O)c4cc([N+](=O)[O-])ccc4Cl)CC3)nc12 | 3 | -1 | -2 | 0 | 100* | -9 | 75*
CC1CCN(CCCCOc2ccc([N+](=O)[O-])cc2)CC1 | -3 | -2 | -1 | -3 | 11 | -9 | x
O=C(CCNC(=O)C1CCN(S(=O)(=O)c2ccccc2)CC1)NCCc1cccc(F)c1 | -4 | 0 | 0 | 3 | 0 | -8 | x
Cc1ccccc1OCCC(=O)Nc1ccc(F)c(Cl)c1 | 2 | 10 | -1 | -3 | 85* | 16 | 85*
O=C(NCC1CCCO1)Nc1cc(Cl)cc(Cl)c1 (stereo not drawn) | -1 | 1 | 4 | 0 | 82* | 2 | 88*
O=C(CSc1ccc(C(F)(F)F)cc1[N+](=O)[O-])Nc1ccccc1 | 4 | -3 | 0 | -3 | 59* | -6 | 61*
Cc1sc2ncnc(N3CCN(S(=O)(=O)c4ccc(F)cc4)CC3)c2c1C | 18 | 9 | 1 | -3 | 56* | -1 | 66*
O=C(NCc1ccncc1)Nc1cccc([N+](=O)[O-])c1 | -1 | -4 | 1 | -1 | 91* | 1 | 73*
COC(=O)c1ccc(CSc2ccccc2NC(=S)Nc2cccc(C(F)(F)F)c2)o1 | x | -5 | 0 | x | 86* | x | 90*
O=C(Nc1cc(Sc2nc3ccccc3s2)cc([N+](=O)[O-])c1)c1ccccc1 | -6 | 0 | 4 | -5 | 90* | 1 | 73*
COc1cc(OC)c(NC(=S)Nc2cc(Cl)cc(Cl)c2)cc1Cl | 3 | 3 | 0 | -3 | 104* | 2 | 84*
O=C(Nc1ncc(S(=O)(=O)c2ccc([N+](=O)[O-])cc2)s1)c1cccc2ccccc12 | 16 | 1 | 4 | -3 | 54* | -14 | 79*
CC(C)[C@H](N)C(=O)N[C@H]1CCC2C3CC=C4C[C@@H](O)CC[C@]4(C)C3CC[C@@]21C (stereo partly drawn) | x | 31 | -5 | x | 2 | x | x
CN1CCN(C(=O)c2cc3c(=O)n4ccccc4nc3s2)CC1 | -2 | 4 | 0 | 2 | 1 | 24 | x
CCOC(=O)NC(=O)/C(C#N)=N\Nc1ccc(Cl)cc1 | 13 | 2 | -2 | 1 | 90* | -20 | 95*
CC(=NOC(=O)c1ccc(I)cc1)c1nccs1 | x | 0 | -1 | x | 1 | x | x
O=C(NCc1ccccc1)c1cc(-c2cccc(O)c2)on1 | 7 | -1 | 0 | -2 | 113* | 2 | 16 | MPTP abs DR=4.3*;MPTP counter DR=19*
Cc1cc(Cl)cc(Cl)c1CNc1c([N+](=O)[O-])c(=O)oc2ccccc12 | 21 | -3 | 0 | 0 | 90* | 3 | 96*
COc1ccc(CNCCC(c2ccc(F)cc2)c2ccc(OC)cc2)cc1 (stereo not drawn) | 12 | 8 | -3 | -7 | 56* | 5 | -8
CCn1cc(CN(C)S(=O)(=O)c2ccc3ccccc3c2)c(C)n1 | 9 | -1 | 3 | -6 | 91* | -3 | 85*
Cc1ccc([C@H]2C[C@@H](n3cc(COC(=O)c4ccccc4)nn3)[C@H](O)CN2C(=O)c2cccs2)cc1 | x | 1 | 0 | x | 0 | x | x
CCc1ccccc1NC(=O)Nc1ccc(F)cc1F | -4 | 0 | -2 | 0 | 5 | 5 | x
CCOc1nc2cnccc2n(CC(=O)Nc2c(C)cccc2CC)c1=O | -9 | 2 | 1 | -2 | -1 | 3 | x
